Rows were chosen to be rich in hits. Some 2.3% of all compounds tested hit in one or more screens of this group.
MC4R barr agon – activates human MC4R beta-arrestin recruitment | P32245 | U2OS MC4R beta-arrestin complementation, luminescence; percent of melanotan II response, DMSO zero | activation, % at 8.9 µM | actives 0.98% (n = 360,000);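 active = activation above a per-plate cutoff, the mean activation of sample wells on that plate plus 3 SD, cut at about 8% in these data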
Target sequence (P32245 whole entry, looked up): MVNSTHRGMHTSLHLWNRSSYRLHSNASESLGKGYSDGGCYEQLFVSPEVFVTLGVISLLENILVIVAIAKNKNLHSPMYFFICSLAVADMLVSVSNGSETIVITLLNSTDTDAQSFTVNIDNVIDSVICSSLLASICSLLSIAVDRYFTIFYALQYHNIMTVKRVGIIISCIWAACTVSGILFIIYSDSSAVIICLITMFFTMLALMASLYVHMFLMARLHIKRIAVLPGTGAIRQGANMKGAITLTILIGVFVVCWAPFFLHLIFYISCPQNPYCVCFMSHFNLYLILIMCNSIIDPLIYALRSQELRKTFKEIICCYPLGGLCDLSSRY
MC4R antagonist – human MC4R antagonism in cAMP assay | MC4R-expressing cells, MTII-stimulated cAMP, LANCE TR-FRET | inhibition, % at 6.5 µM | actives 0.48% (n = 360,000) | P32245;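 active = inhibition above its plate's cutoff, the mean of tested wells on that plate plus 3 SD, cut at about 29% in these data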
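system = U2OS cells with stable human MC4R expression | also added = Melanotan II challenge after compound preincubation | dosing = one concentration, 6.5 µM nominal | incubation = compound 30 min, challenge 1 h, detection 1 h | measured by = TR-FRET with Eu-cAMP and labeled anti-cAMP, 671 nm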
MsrA inh – inhibitors of bovine MsrA; purified bovine MsrA, absorbance read-out; actives 0.75% (n = 360,000); inhibition, % at 15.5 µM; in the data active = inhibition above about 4.5%
bovine MsrA act – bovine methionine sulfoxide reductase A activation | activation, % at 10.6 µM | purified bovine MsrA, absorbance read-out | actives 0.3% (n = 360,000); in the data active = activation above about 7.5%
MsrA activ conf – confirmation of bovine methionine sulfoxide reductase A activators; actives 12% (n = 1,000); shares compounds with bovine MsrA act; purified bovine MsrA, absorbance read-out; activation, % at 10.6 µM; AID 602270; in the data active = activation above about 4%;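 note: enzyme coupled to thioredoxin and thioredoxin reductase with NADPH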
Numbers stand for hits; ! = a repeat was not active.

Results for CCCCCCCC[n+]1cccc(C(=O)N(CC)CC)c1 ?
MC4R barr agon: inactive; MC4R antagonist: inactive; MsrA inh: inactive; bovine MsrA act: 17.6; MsrA activ conf: inactive

How did O=C(CSc1nc2c(sc3ccccc32)c(=O)n1Cc1ccccc1)NCC1CCCO1 (stereo unspecified) do in these assays?
MC4R barr agon: inactive; MC4R antagonist: inactive; MsrA inh: inactive; bovine MsrA act: inactive

Results for CSc1oc(-c2ccccc2)nc1S(=O)(=O)c1ccc(C)cc1 ?
MC4R barr agon: inactive; MC4R antagonist: inactive; MsrA inh: inactive; bovine MsrA act: 8.0; MsrA activ conf: inactive

What do the screens show for `CC(C)OP(=O)(OC(C)C)C(NC(=O)c1ccccc1)C(N)=O` (stereo unspecified)?
MC4R barr agon: inactive; MC4R antagonist: inactive; MsrA inh: inactive; bovine MsrA act: inactive

Results for CC1CCCC(NC(=O)Nc2cccs2)C1C (stereo unspecified) ?
MC4R barr agon: inactive; MC4R antagonist: inactive; MsrA inh: inactive; bovine MsrA act: 8.9; MsrA activ conf: inactive

What do the screens show for `CCc1nc2ccc(C(=O)Nc3ccc(NC(C)=O)cc3)cn2c1N(C)CCC(C)C`?
MC4R barr agon: inactive; MC4R antagonist: inactive; MsrA inh: inactive; bovine MsrA act: 8.8; MsrA activ conf: inactive

Results for COc1ccc(C(OC(=O)c2ccco2)C(=O)NC2CCCCC2)cc1OC (stereo unspecified) ?
MC4R barr agon: inactive; MC4R antagonist: inactive; MsrA inh: inactive; bovine MsrA act: inactive

How did Cc1cc(C)nc(N/N=C/c2cccc([N+](=O)[O-])c2)n1 do in these assays?
MC4R barr agon: inactive; MC4R antagonist: inactive; MsrA inh: inactive; bovine MsrA act: 10.3; MsrA activ conf: inactive

Results for COc1ccc(-n2c(=O)[nH]cc(C(=O)Nc3ccc4c(c3)OCCO4)c2=O)cc1 ?
MC4R barr agon: inactive; MC4R antagonist: inactive; MsrA inh: inactive; bovine MsrA act: inactive

What do the screens show for `Cc1ccccc1Nc1nc(N)nc(COC(=O)[C@@H](NC(=O)c2ccccc2Cl)C(C)C)n1`?
MC4R barr agon: inactive; MC4R antagonist: inactive; MsrA inh: inactive; bovine MsrA act: 8.1; MsrA activ conf: inactive

Results for CC1(C(=O)NS(=O)(=O)c2ccc(Cl)cc2)CCN1C(=O)C1(c2ccc(Cl)cc2)CC1 (stereo unspecified) ?
MC4R barr agon: inactive; MC4R antagonist: inactive; MsrA inh: inactive; bovine MsrA act: inactive

Results for CCN1CCC(NC(=O)Nc2cccc(C(F)(F)F)c2)CC1 ?
MC4R barr agon: inactive; MC4R antagonist: inactive; MsrA inh: inactive; bovine MsrA act: inactive

Results for CCOC(=O)C1CCCN(CCCc2ccccc2)C1 (stereo unspecified) ?
MC4R barr agon: inactive; MC4R antagonist: inactive; MsrA inh: inactive; bovine MsrA act: 14!; MsrA activ conf: inactive

Results for Cn1c(=O)c2c(nc(NCCCO)n2Cc2cccc(C(F)(F)F)c2)n(C)c1=O ?
MC4R barr agon: inactive; MC4R antagonist: inactive; MsrA inh: inactive; bovine MsrA act: 8.3; MsrA activ conf: inactive

How did Fc1ccc(-c2csc(=S)[nH]2)cc1 do in these assays?
MC4R barr agon: inactive; MC4R antagonist: inactive; MsrA inh: inactive; bovine MsrA act: 8.0; MsrA activ conf: inactive

Results for C=CCOc1ccc(Oc2cc(C)nc(SC)n2)nn1 ?
MC4R barr agon: inactive; MC4R antagonist: inactive; MsrA inh: inactive; bovine MsrA act: 13; MsrA activ conf: inactive

What do the screens show for `COc1ccc2cc1Oc1ccc(cc1)C[C@H]1c3c(cc(OC)c4c3Oc3c(ccc5c3[C@H](C2)N(C)CC5)O4)CCN1C`?
MC4R barr agon: inactive; MC4R antagonist: inactive; bovine MsrA act: inactive

What do the screens show for `CC1CCCC(NC(=O)c2ccncc2)C1C` (stereo unspecified)?
MC4R barr agon: inactive; MC4R antagonist: inactive; MsrA inh: inactive; bovine MsrA act: inactive

What do the screens show for `N#Cc1cn(CC(=O)N2CCCc3ccccc32)c2ccccc12`?
MC4R barr agon: inactive; MC4R antagonist: inactive; MsrA inh: inactive; bovine MsrA act: 8.1; MsrA activ conf: inactive

How did CC(=O)N1c2ccccc2Sc2ccc3ccccc3c21 do in these assays?
MC4R barr agon: inactive; MC4R antagonist: inactive; MsrA inh: inactive; bovine MsrA act: 9.2; MsrA activ conf: inactive

Results for Cc1c(C(=O)Nc2ccccn2)oc2ccccc12 ?
MC4R barr agon: inactive; MC4R antagonist: inactive; MsrA inh: inactive; bovine MsrA act: inactive

Results for CC(=O)c1ccc(OCC(=O)NCC(c2ccco2)N2CCCCC2)cc1 (stereo unspecified) ?
MC4R barr agon: inactive; MC4R antagonist: inactive; MsrA inh: inactive; bovine MsrA act: inactive

Results for CCOC(=O)C1(C)CCN1C(=O)COc1ccc(C(C)(C)C)cc1 (stereo unspecified) ?
MC4R barr agon: inactive; MC4R antagonist: inactive; MsrA inh: inactive; bovine MsrA act: 8.2; MsrA activ conf: inactive

How did Cc1ccc(C(C)(c2ccc(N)cc2)c2ccc(N)cc2)cc1 do in these assays?
MC4R barr agon: inactive; MC4R antagonist: inactive; MsrA inh: inactive; bovine MsrA act: inactive

What do the screens show for `CCCCC(=O)NNC(=S)NC(=O)c1ccc(C)cc1`?
MC4R barr agon: inactive; MC4R antagonist: inactive; MsrA inh: inactive; bovine MsrA act: inactive

How did O=C(COC(=O)c1ccc([N+](=O)[O-])s1)NCCc1ccccc1 do in these assays?
MC4R barr agon: inactive; MC4R antagonist: inactive; bovine MsrA act: 25.5; MsrA activ conf: 15.6

Results for COc1ccc(NC(=O)CN(C)C(=O)/C=C/c2cn(-c3ccccc3)nc2-c2ccc(F)cc2)cc1 ?
MC4R barr agon: inactive; MC4R antagonist: inactive; MsrA inh: inactive; bovine MsrA act: inactive

What do the screens show for `CSc1nc2ccc(NC(=O)CS(=O)(=O)c3ccccc3)cc2s1`?
MC4R barr agon: inactive; MC4R antagonist: inactive; MsrA inh: inactive; bovine MsrA act: inactive

How did CCCN1CCN(C(=O)c2noc3c2COc2ccc(C)cc2-3)CC1 do in these assays?
MC4R barr agon: inactive; MC4R antagonist: inactive; MsrA inh: inactive; bovine MsrA act: 8.0; MsrA activ conf: inactive

Results for CC(C)OP(=O)(OC(C)C)C(C)NC(=O)Cc1ccccc1 (stereo unspecified) ?
MC4R barr agon: inactive; MC4R antagonist: inactive; MsrA inh: inactive; bovine MsrA act: 17; MsrA activ conf: inactive

How did CC(=O)N1CCOC12CCN(Cc1ccccc1)CC2 do in these assays?
MC4R barr agon: inactive; MC4R antagonist: inactive; MsrA inh: inactive; bovine MsrA act: 8.2; MsrA activ conf: inactive

How did O=C(COC(=O)c1ccc([N+](=O)[O-])s1)NNC(=O)c1ccccc1 do in these assays?
MC4R barr agon: inactive; MC4R antagonist: inactive; bovine MsrA act: 22.4; MsrA activ conf: 9.0

How did O=C(N/N=C/c1c[nH]c2ccccc12)C1CC1c1ccccc1 (stereo unspecified) do in these assays?
MC4R barr agon: inactive; MC4R antagonist: inactive; MsrA inh: inactive; bovine MsrA act: inactive

Results for CC(C)C(NC(=O)c1ccc(Br)cc1)C(=O)NC1=NCCS1 (stereo unspecified) ?
MC4R barr agon: inactive; MC4R antagonist: inactive; MsrA inh: inactive; bovine MsrA act: inactive

How did O=C(Nc1c2c(nn1-c1ccc([N+](=O)[O-])cc1)CS(=O)(=O)C2)c1ccccc1F do in these assays?
MC4R barr agon: inactive; MC4R antagonist: inactive; MsrA inh: inactive; bovine MsrA act: 7.9; MsrA activ conf: inactive

High-throughput results deposited in PubChem BioAssay by The Scripps Research Institute Molecular Screening Center.
